Assay results as given in PMC7606739 (FASEB journal : official publication of the Federation of …, 2020).

Assays:
[1] = molecular target: T1, zebrafish 12-LOX (zf12-LOX, Alox12) (Danio rerio, UniProt A0ACM8Q0F4); test: UV-Vis lipoxygenase rate assay; format: biochemical
T1 sequence (A0ACM8Q0F4 1-670): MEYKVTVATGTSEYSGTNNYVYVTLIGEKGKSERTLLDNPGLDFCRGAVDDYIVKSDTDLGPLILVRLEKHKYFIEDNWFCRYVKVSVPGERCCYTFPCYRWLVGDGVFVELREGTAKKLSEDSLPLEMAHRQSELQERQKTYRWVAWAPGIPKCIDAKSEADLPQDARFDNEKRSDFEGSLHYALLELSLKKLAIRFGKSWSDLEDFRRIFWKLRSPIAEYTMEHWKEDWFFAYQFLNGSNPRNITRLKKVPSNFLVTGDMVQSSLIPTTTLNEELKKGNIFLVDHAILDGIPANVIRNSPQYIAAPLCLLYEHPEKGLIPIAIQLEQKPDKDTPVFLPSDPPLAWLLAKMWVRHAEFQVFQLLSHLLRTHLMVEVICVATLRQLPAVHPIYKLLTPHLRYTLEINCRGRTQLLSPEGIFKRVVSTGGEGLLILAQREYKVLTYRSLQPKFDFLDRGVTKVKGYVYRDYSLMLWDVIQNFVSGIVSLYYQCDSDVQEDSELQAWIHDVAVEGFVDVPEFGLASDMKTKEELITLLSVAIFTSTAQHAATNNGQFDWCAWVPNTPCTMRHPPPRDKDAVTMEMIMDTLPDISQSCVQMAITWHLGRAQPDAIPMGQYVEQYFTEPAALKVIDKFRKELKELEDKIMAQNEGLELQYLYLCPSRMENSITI
How it was run: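 N-terminal 6xHis-tagged zf12-LOX, expressed from a pFastBac construct, purified on nickel-iminodiacetic acid agarose (>90% pure by SDS-PAGE). Reaction in 25 mM HEPES (pH 8.00), 0.01% Triton X-100, 10 μM arachidonic acid, run as a steady-state kinetic UV-Vis assay. Enzymatic rate measured at six inhibitor concentrations in triplicate; IC50 from a hyperbolic saturation curve fit of rate versus concentration.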

[2] = molecular target: T2, human 12-LOX (Human ALOX12) (Homo sapiens, UniProt P18054); test: biochemical
T2 sequence (P18054 1-663): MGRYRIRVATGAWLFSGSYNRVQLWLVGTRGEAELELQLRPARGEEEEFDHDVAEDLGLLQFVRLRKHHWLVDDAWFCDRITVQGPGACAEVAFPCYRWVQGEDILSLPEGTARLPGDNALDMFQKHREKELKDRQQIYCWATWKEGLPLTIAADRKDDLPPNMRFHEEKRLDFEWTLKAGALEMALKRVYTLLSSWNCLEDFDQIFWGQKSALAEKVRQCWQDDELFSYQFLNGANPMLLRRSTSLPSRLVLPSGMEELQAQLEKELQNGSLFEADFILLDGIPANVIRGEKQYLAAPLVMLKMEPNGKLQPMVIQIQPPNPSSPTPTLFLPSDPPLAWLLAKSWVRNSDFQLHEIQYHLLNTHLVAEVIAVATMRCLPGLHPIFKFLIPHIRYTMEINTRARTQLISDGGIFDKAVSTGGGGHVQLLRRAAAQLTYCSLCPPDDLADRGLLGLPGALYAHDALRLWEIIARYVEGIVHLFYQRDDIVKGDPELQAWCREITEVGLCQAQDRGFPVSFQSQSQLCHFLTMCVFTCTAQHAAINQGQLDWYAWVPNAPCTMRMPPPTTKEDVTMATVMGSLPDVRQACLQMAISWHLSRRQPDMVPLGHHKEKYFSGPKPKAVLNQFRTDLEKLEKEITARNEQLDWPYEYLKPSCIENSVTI

IC50 [1]: > 100 µM
IC50 [2]: > 50 µM
SMILES: CNc1oc(-c2cccc3ccccc23)nc1C#N [ML351]
